From ChEMBL document CHEMBL4024747, “Design, Synthesis, and Biological Activities of Vibsanin B Derivatives: A New Class of HSP90 C-Terminal Inhibitors” (J Med Chem, 2017)
pIC50: −log10 of the molar value. Each block holds one molecule with its values, some of them ahead of it. Activity calls are given as the source filed them. The calls are words filed in the database; no cut-off is given here.

Legend:
[1] = Half life of compound in toluene at 60 degreeC by HPLC analysis; format: physicochemical
Outline: (§1)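 Thermostability in toluene at 110 °C or 60 °C followed by HPLC; half-life estimated.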

Oryctolagus cuniculus = organism: Oryctolagus cuniculus; experiment: Inhibition of HSP90 in rabbit reticulocyte lysate assessed as decrease in HSP90-dependant refolding of firefly luciferase at 10 uM after 30 mins by luciferase gene based assay
Outline: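 Firefly luciferase heat-denatured at 41 °C for 10 min, then added with rabbit reticulocyte lysate to compounds at 10 μM. Renaturation at room temperature for 3 h; luciferin substrate added and luminescence read. Refolding expressed relative to DMSO; novobiocin at 500 μM as reference. Three independent experiments.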

SMMC-7721 = experiment: Antiproliferative activity against human SMMC7721 cells assessed as reduction in cell viability after 48 hrs by MTT assay; format: functional, cell-based; conditions: SMMC-7721, 48 h
SK-BR-3 = experiment: Antiproliferative activity against human SKBR3 cells assessed as reduction in cell viability after 48 hrs by MTT assay; format: functional, cell-based; conditions: SK-BR-3, 48 h
[2] = molecular target: T1, Heat shock protein HSP90 (Homo sapiens) (UniProt P07900+P08238); experiment: Inhibition of HSP90 in human BT474 cells assessed as induction of HSP70 expression at 1.25 to 5 uM after 24 hrs by Western blot analysis; format: cell-based
Outline: (§2)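 BT474 cells lysed directly in 2× Laemmli buffer; proteins resolved on 12% acrylamide gel and transferred to PVDF. Blocked overnight at 4 °C in 5% skim milk, then probed 1 h at room temperature with antibodies to HER2, pAkt, CDK4, HSP90, HSP70 and HSP27. Chemiluminescent detection with β-actin as loading control; run in triplicate.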

[3] = molecular target: Heat shock protein HSP 90-beta (Homo sapiens) (UniProt P08238); experiment: Inhibition of FITC-geldanamycin binding to human FLAG-tagged HSP90beta N-terminal domain
BT-474 [4] = experiment: Cell cycle arrest in human BT474 cells assessed as accumulation at subG1 phase at 5 uM after 16 hrs by propidium iodide-staining based FACS analysis (reference value: 0.81%); format: functional
[5] = molecular target: Heat shock protein HSP 90-alpha (Homo sapiens) (UniProt P07900); experiment: Inhibition of FITC-geldanamycin binding to human FLAG-tagged HSP90alpha N-terminal domain
SW480 = experiment: Antiproliferative activity against human SW480 cells assessed as reduction in cell viability after 48 hrs by MTT assay; format: functional, cell-based; conditions: SW480, 48 h
BT-474 [6] = experiment: Cell cycle arrest in human BT474 cells assessed as accumulation at G0/G1 phase at 2.5 uM after 16 hrs by propidium iodide-staining based FACS analysis (reference value: 74.88%); format: functional
[7] = molecular target: T1, Heat shock protein HSP90 (Homo sapiens); experiment: Inhibition of HSP90 in human BT474 cells assessed as decrease in c-Raf protein expression at 1.25 to 5 uM after 24 hrs by Western blot analysis; format: cell-based
[8] = molecular target: Luciferin 4-monooxygenase (Photinus pyralis) (UniProt P08659); experiment: Inhibition of firefly luciferase activity using luciferin substrate at 10 uM after 30 mins by luminescence assay
[9] = Half life of compound in toluene at 110 degreeC by HPLC analysis; format: physicochemical; outline: as §1
BT-474 [10] = experiment: Cell cycle arrest in human BT474 cells assessed as accumulation at G2/M phase at 2.5 uM after 16 hrs by propidium iodide-staining based FACS analysis (reference value: 15.79%); format: functional
[11] = molecular target: Heat shock protein HSP 90-beta (Homo sapiens) (UniProt P08238); experiment: Inhibition of recombinant human Biotin-labeled N-terminal His/Avi-tagged HSP90beta C-terminal domain (527 to 724 residues) expressed in Escherichia coli interaction with GST-tagged Cyp40 at 1 to 100 uM after 30 mins by Alphascreen assay
Outline: (§3)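 AlphaScreen assay: biotin-labelled HSP90β C-terminus (aa 527–724) mixed with GST-Cyp40 and compound (1–100 μM; novobiocin 500 μM) for 30 min at room temperature. Glutathione acceptor beads added for 30 min, then streptavidin donor beads for 10 min. Excitation at 680 nm, emission read at 520–620 nm; percent activity calculated against enzyme and background wells.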

[12] = Stability of compound in DMSO at 4 degreeC after 4 weeks HPLC analysis; format: physicochemical; conditions: 672 h
[13] = molecular target: T1, Heat shock protein HSP90 (Homo sapiens); experiment: Inhibition of HSP90 in human BT474 cells assessed as decrease in CDK4 protein expression at 1.25 to 5 uM after 24 hrs by Western blot analysis; format: cell-based; outline: as §2
BEAS-2B = experiment: Cytotoxicity against human BEAS2B cells assessed as reduction in cell viability after 48 hrs by MTT assay; format: cell-based
[14] = molecular target: T1, Heat shock protein HSP90 (Homo sapiens); experiment: Inhibition of HSP90 in human BT474 cells assessed as decrease in Her2 protein expression at 1.25 to 5 uM after 24 hrs by Western blot analysis; format: cell-based; outline: as §2
[15] = molecular target: Heat shock protein HSP 90-beta (Homo sapiens) (UniProt P08238); experiment: Inhibition of recombinant human Biotin-labeled N-terminal His/Avi-tagged HSP90beta C-terminal domain (527 to 724 residues) expressed in Escherichia coli interaction with GST-tagged Cyp40 at 100 uM after 30 mins by Alphascreen assay; outline: as §3
BT-474 [16] = experiment: Cell cycle arrest in human BT474 cells assessed as accumulation at G2/M phase at 5 uM after 16 hrs by propidium iodide-staining based FACS analysis (reference value: 15.79%); format: functional
HepG2 = experiment: Antiproliferative activity against human HepG2 cells assessed as reduction in cell viability after 48 hrs by MTT assay; format: functional, cell-based; conditions: HepG2, 48 h
BT-474 [17] = experiment: Antiproliferative activity against human BT474 cells assessed as reduction in cell viability after 48 hrs by MTT assay; format: functional, cell-based; conditions: BT-474, 48 h
[18] = Stability of compound in pH 7.4 PBS at 37 degreeC after 12 hrs by HPLC analysis; format: physicochemical; conditions: buffer, pH 7.4, 12 h
Outline: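 Solution stability determined by HPLC after incubation in PBS pH 7.4 at 37 °C for 12 h.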

MCF7 = experiment: Antiproliferative activity against human MCF7 cells assessed as reduction in cell viability after 48 hrs by MTT assay; format: functional, cell-based; conditions: MCF7, 48 h
[19] = molecular target: T1, Heat shock protein HSP90 (Homo sapiens); experiment: Inhibition of HSP90 in human BT474 cells assessed as decrease in p-Akt expression at 1.25 to 5 uM after 24 hrs by Western blot analysis; format: cell-based; outline: as §2
HeLa = experiment: Antiproliferative activity against human HeLa cells assessed as reduction in cell viability after 48 hrs by MTT assay; format: functional, cell-based
Danio rerio = organism: Danio rerio; experiment: Toxicity in 3 days post fertilized zebrafish embryo assessed as changes in embryonic phenotypes at 4 to 16 uM after 12 hrs; conditions: in vivo
BT-474 [20] = experiment: Cell cycle arrest in human BT474 cells assessed as accumulation at S phase at 5 uM after 16 hrs by propidium iodide-staining based FACS analysis (reference value: 8.52%); format: functional
BT-474 [21] = experiment: Cell cycle arrest in human BT474 cells assessed as accumulation at S phase at 2.5 uM after 16 hrs by propidium iodide-staining based FACS analysis (reference value: 8.52%); format: functional
HL-60 = experiment: Antiproliferative activity against human HL60 cells assessed as reduction in cell viability after 48 hrs by MTT assay; format: functional, cell-based; conditions: HL-60, 48 h
Huh-7 = experiment: Antiproliferative activity against human HuH7 cells assessed as reduction in cell viability after 48 hrs by MTT assay; format: functional, cell-based; conditions: Huh-7, 48 h
MDA-MB-468 = experiment: Antiproliferative activity against human MDA-MB-468 cells assessed as reduction in cell viability after 48 hrs by MTT assay; format: functional, cell-based; conditions: MDA-MB-468, 48 h
BT-474 [22] = experiment: Cell cycle arrest in human BT474 cells assessed as accumulation at G0/G1 phase at 5 uM after 16 hrs by propidium iodide-staining based FACS analysis (reference value: 74.88%); format: functional
[23] = Drug metabolism in deionized water assessed as compound decomposition at 100 degreeC after 10 mins by HPLC analysis relative to control; format: physicochemical; conditions: read-out: Drug metabolism
Outline: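 Thermostability determined by HPLC after heating in deionized water at 100 °C for 10 min; decomposition recorded in percent.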

AGS = experiment: Antiproliferative activity against human AGS cells assessed as reduction in cell viability after 48 hrs by MTT assay; format: functional, cell-based
[24] = molecular target: T1, Heat shock protein HSP90 (Homo sapiens); experiment: Inhibition of HSP90 in human BT474 cells assessed as induction of HSP27 expression at 1.25 to 5 uM after 24 hrs by Western blot analysis; format: cell-based; outline: as §2
BT-474 [25] = experiment: Cell cycle arrest in human BT474 cells assessed as accumulation at subG1 phase at 2.5 uM after 16 hrs by propidium iodide-staining based FACS analysis (reference value: 0.81%); format: functional
A549 = experiment: Antiproliferative activity against human A549 cells assessed as reduction in cell viability after 48 hrs by MTT assay; format: functional, cell-based; conditions: A549, 48 h
[26] = molecular target: Heat shock protein HSP 90-beta (Homo sapiens) (UniProt P08238); experiment: Inhibition of recombinant human Biotin-labeled N-terminal His/Avi-tagged HSP90beta C-terminal domain (527 to 724 residues) expressed in Escherichia coli interaction with GST-tagged Cyp40 at 500 uM after 30 mins by Alphascreen assay; outline: as §3

Heat shock protein HSP 90-beta (Homo sapiens), sequence (P08238 whole entry, the tested form may be a part): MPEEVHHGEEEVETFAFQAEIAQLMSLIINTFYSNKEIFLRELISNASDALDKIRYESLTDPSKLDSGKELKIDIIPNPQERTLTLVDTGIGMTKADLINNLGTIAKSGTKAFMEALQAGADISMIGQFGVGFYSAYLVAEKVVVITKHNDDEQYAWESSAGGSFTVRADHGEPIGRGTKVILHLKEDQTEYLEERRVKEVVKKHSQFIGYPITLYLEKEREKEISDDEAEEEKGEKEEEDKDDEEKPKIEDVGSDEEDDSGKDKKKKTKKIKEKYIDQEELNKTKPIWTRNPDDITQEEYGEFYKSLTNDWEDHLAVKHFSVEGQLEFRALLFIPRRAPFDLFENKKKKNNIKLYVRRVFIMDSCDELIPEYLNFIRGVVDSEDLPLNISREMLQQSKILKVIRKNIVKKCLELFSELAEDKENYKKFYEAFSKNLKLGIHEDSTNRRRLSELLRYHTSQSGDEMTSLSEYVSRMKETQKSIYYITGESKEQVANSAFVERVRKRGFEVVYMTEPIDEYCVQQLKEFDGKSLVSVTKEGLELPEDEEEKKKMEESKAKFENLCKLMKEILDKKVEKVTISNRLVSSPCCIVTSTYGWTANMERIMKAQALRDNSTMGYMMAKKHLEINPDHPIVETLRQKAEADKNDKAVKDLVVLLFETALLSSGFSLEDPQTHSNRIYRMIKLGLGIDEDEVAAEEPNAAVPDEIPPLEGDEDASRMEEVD
Luciferin 4-monooxygenase (Photinus pyralis), sequence (P08659 whole entry): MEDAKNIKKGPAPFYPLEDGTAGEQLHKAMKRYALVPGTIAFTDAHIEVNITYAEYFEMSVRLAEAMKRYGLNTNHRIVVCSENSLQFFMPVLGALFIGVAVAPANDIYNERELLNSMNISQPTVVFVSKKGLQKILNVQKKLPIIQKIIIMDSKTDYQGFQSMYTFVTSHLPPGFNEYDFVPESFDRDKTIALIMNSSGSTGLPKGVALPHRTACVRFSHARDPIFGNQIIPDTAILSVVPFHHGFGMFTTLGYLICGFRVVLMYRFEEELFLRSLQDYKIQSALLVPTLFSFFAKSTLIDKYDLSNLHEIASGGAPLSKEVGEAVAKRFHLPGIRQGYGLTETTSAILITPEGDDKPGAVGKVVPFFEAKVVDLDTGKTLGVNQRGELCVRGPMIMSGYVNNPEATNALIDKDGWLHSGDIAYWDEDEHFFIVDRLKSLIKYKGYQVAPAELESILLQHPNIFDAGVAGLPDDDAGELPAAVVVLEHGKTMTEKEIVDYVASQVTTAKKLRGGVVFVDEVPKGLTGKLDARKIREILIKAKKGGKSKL

half-life [1]: 20 min
inhibition (Oryctolagus cuniculus): Active
pIC50 (SMMC-7721): 5.53
pIC50 (SK-BR-3): 5.95
inhibition [2]: Active
inhibition [3]: inactive
inhibition [5]: inactive
pIC50 (SW480): 6.10
inhibition [7]: Active
inhibition [8]: inactive
half-life [9]: 5 min
inhibition [11]: Active
Stability [12]: Stable
inhibition [13]: Active
inhibition [14]: Active
inhibition [15]: Active
pIC50 (HepG2): 5.65
pIC50 (BT-474 [17]): 5.58
Stability [18]: Stable
pIC50 (MCF7): 6.26
inhibition [19]: Active
pIC50 (HeLa): 6.23
pIC50 (HL-60): 6.08
pIC50 (Huh-7): 6.07
pIC50 (MDA-MB-468): 6.12
degraded at 10 min [23]: 2.3%
pIC50 (AGS): 6.07
inhibition [24]: Active
pIC50 (A549): 6.03
Structure (SMILES): CC(C)=CCC[C@]1(C)/C=C/[C@@H](OC(=O)C=C(C)C)[C@](C)(O)/C=C/C(=O)/C(CN2CCN(C)CC2)=C\C1
Activity (BT-474 [4]): 4.18%
Activity (BT-474 [6]): 73.18%
Activity (BT-474 [10]): 19.49%
pIC50 (BEAS-2B): 5.55
Activity (BT-474 [16]): 25.6%
Activity (Danio rerio): Non-Toxic
Activity (BT-474 [20]): 8.33%
Activity (BT-474 [21]): 5.3%
Activity (BT-474 [22]): 61.89%
Activity (BT-474 [25]): 2.03%

inhibition [26]: Active
inhibition [11]: Active
Structure (SMILES): CO[C@@H]1[C@@H](OC(N)=O)[C@@H](O)[C@H](Oc2ccc3c(O)c(NC(=O)c4ccc(O)c(CC=C(C)C)c4)c(=O)oc3c2C)OC1(C)C
